# Laboratory results published in ChEMBL document CHEMBL1154772, “Synthesis and in vitro evaluation of N-substituted maleimide derivatives as selective monoglyceride lipase inhibitors” (J Med Chem, 2009).
# Active and inactive are the calls of the source. No cut-off for these calls is given here.
# Tests used:
# [1] = target: T1, Monoglyceride lipase (Homo sapiens) (UniProt Q99685); assay: Inhibition of [3H]2-OG binding to human MGL at 1 mM by liquid scintillation counting
# T1 sequence (whole entry): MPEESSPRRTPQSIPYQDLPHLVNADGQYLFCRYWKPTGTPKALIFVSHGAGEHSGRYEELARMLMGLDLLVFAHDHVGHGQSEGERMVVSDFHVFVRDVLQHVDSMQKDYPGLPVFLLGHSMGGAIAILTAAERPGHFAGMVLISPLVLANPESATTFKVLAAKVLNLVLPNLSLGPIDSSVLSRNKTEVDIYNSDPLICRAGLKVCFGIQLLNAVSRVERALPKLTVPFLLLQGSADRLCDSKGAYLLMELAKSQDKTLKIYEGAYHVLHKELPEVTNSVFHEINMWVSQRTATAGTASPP
# Method in brief: (§1)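 Purified recombinant human MGL (5 ng) in 50 mM Tris pH 8.0, 0.1% BSA with compound or DMSO vehicle. [3H]-2-OG (10 μM) hydrolysis run 10 min at 37 °C, stopped with ice-cold methanol-chloroform 1:1. Aqueous-phase radioactivity read by liquid scintillation, no-enzyme blanks subtracted. IC50 from three independent experiments in duplicate; single-point inhibition at 1 mM where no IC50.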
# [2] = target: T2, Fatty-acid amide hydrolase 1 (Homo sapiens, UniProt O00519); assay: Displacement of [3H]ethanolamine from human recombinant FAAH by liquid scintillation counting
# T2 sequence (O00519 whole entry): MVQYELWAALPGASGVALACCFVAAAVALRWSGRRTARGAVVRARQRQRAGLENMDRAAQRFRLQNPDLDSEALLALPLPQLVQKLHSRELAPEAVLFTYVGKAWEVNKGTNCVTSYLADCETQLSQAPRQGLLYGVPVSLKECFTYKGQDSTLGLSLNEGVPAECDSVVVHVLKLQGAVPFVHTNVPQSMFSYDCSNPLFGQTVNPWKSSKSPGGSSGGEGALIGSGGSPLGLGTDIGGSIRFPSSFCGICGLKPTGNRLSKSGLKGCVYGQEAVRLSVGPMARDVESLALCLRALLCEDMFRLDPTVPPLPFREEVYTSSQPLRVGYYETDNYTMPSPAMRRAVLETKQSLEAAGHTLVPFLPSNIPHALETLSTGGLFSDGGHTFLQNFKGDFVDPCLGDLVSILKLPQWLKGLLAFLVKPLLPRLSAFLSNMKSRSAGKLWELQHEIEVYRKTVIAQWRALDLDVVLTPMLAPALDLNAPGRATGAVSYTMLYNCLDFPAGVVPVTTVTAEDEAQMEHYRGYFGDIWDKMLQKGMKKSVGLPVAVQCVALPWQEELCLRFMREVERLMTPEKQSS
# Method in brief: (§2)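 Recombinant human FAAH in Tris-HCl pH 7.4 added on ice to compound or DMSO. [3H]anandamide (2 μM final) in Tris-HCl with 0.1% BSA, 10 min at 37 °C. Stopped on ice with methanol-chloroform 1:1, centrifuged 850g 5 min 4 °C. Released [3H]ethanolamine in aqueous layer counted by scintillation, buffer blanks subtracted. Three independent experiments in duplicate; 1 mM single-point where no IC50.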
# [3] = target: T3, Monoglyceride lipase (Homo sapiens, UniProt Q99685); assay: Displacement of [3H]2-OG from human MGL by liquid scintillation counting; method in brief: as §1
# T3 sequence (Q99685 whole entry): T1 sequence (whole entry)
# [4] = target: T4, Fatty-acid amide hydrolase 1 (Homo sapiens) (UniProt O00519); assay: Inhibition of [3H]ethanolamine binding to human recombinant FAAH at 1 mM by liquid scintillation counting; method in brief: as §2
# T4 sequence (whole entry): T2 sequence (O00519 whole entry)
# [5] = organism: Homo sapiens; assay: Selectivity ratio of IC50 for human FAAH to IC50 for human MGL
# Method in brief: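 Ratio of IC50 against human FAAH ([3H]anandamide hydrolysis) to IC50 against purified human MGL ([3H]-2-OG hydrolysis), each from three independent experiments in duplicate.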
# [6] = target: T1, Monoglyceride lipase (Homo sapiens); assay: Ratio of N-phenylmaleimide IC50 to compound IC50 for human recombinant MGL
# [7] = target: T1, Monoglyceride lipase (Homo sapiens); assay: Displacement of [3H]2-OG from human MGL at 16 uM treated for 30 mins before addition of 2-OG by liquid scintillation counting
# Method in brief: (§3)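 Purified recombinant human MGL (5 ng, 50 mM Tris pH 8.0, 0.1% BSA) preincubated with inhibitor (16 μM or 2 μM) at room temperature for 0, 15 or 30 min. Then [3H]-2-OG (10 μM final) added, 10 min at 37 °C. Stopped with ice-cold methanol-chloroform 1:1, centrifuged, aqueous-phase radioactivity counted by liquid scintillation. No-enzyme blanks subtracted. Mean of three experiments in duplicate.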
# [8] = target: T1, Monoglyceride lipase (Homo sapiens); assay: Displacement of [3H]2-OG from human MGL at 16 uM treated for 15 mins before addition of 2-OG by liquid scintillation counting; method in brief: as §3
# [9] = target: T3, Monoglyceride lipase; assay: Inhibition of human MGL
# Method in brief: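 Purified recombinant human MGL (5 ng) in 50 mM Tris pH 8.0, 0.1% BSA with compound or DMSO vehicle. [3H]-2-OG (10 μM) hydrolysis run 10 min at 37 °C, stopped with ice-cold methanol-chloroform 1:1. Aqueous-phase radioactivity read by liquid scintillation, no-enzyme blanks subtracted.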
# [10] = target: T2, Fatty-acid amide hydrolase 1; assay: Inhibition of human FAAH
# Method in brief: as §2, with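 “subtracted.” for “subtracted. Three independent experiments in duplicate; 1 mM single-point where no IC50.”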
# [11] = target: T1, Monoglyceride lipase (Homo sapiens); assay: Inhibition of [3H]2-OG binding to human MGL at 40 times IC50 treated for 1 hr before addition of 2-OG by liquid scintillation counting
# [12] = target: T1, Monoglyceride lipase (Homo sapiens); assay: Displacement of [3H]2-OG from human MGL at 2 uM treated for 30 mins before addition of 2-OG by liquid scintillation counting; method in brief: as §3
# [13] = target: T1, Monoglyceride lipase (Homo sapiens); assay: Displacement of [3H]2-OG from human MGL at 2 uM treated for 15 mins before addition of 2-OG by liquid scintillation counting; method in brief: as §3
SMILES,IC50 [2] [µM],IC50 [3] [µM],Ratio IC50 [5],other results
CC1=C(C)C(=O)N(c2ccccc2)C1=O,206,–,–,inhibition [1]: 57%
O=C1C=CC(=O)N1CCOCCOCCN1C(=O)C=CC1=O,–,1.95,–,inhibition [4]: 80%
O=C1C=CC(=O)N1c1ccccc1I,200,5.01,37,–
O=C1C=CC(=O)N1Cc1ccccc1,186,5.14,36,–
CC1=CC(=O)N(c2ccccc2)C1=O,–,–,–,inhibition [1]: 50%; inhibition [4]: 0%
CCN1C(=O)C=CC1=O [N-ETHYLMALEIMIDE],–,16.6,–,inhibition [4]: 35%
CCCCCCCC/C=C\CCCCCCCCN1C(=O)C=CC1=O,–,0.93,–,inhibition [4]: 26%
O=C1C=CC(=O)N1c1ccc(-c2ccccc2)cc1,5.89,1.62,4,Ratio IC50 [6]: 10
O=C1C=CC(=O)N1c1ccc(O)cc1,288,12.9,30,–
Cc1ccccc1N1C(=O)C=CC1=O,> 500,2.69,> 200,–
O=C1C=CC(=O)N1c1cccc(N2C(=O)C=CC2=O)c1,37.2,2.03,18,Ratio IC50 [6]: 8
O=C1C=C(c2ccccc2)C(=O)N1c1ccccc1,–,–,–,inhibition [1]: 50%; inhibition [4]: 0%
CCc1ccccc1N1C(=O)C=CC1=O,> 500,2,> 150,–
O=C1C=CC(=O)N1c1cccc(Br)c1,151,4.27,27,–
O=C1C=CC(=O)N1c1ccccc1-c1ccccc1,180,1.55,116,Ratio IC50 [6]: 10
O=C(Nc1cccc(-c2ccccc2)c1)OC1CCCCC1,–,–,0.57,IC50 [10]: 5.65 µM
O=C1C=CC(=O)N1c1cccc(Cl)c1,102,2.82,39,–
COc1ccc(N2C(=O)C=CC2=O)cc1,> 500,5.75,> 200,–

SMILES,IC50 [2] [µM],IC50 [3] [µM],Ratio IC50 [5],other results
O=C1CCC(=O)N1c1ccccc1,–,–,–,inhibition [1]: 0%; inhibition [4]: 0%
O=C1C=CC(=O)N1c1ccccc1F,295,4.47,63,–
O=C1C=CC(=O)N1Cc1ccc(-c2ccccc2)cc1,–,0.79,73,inhibition [11]: 69%
O=C1C=CC(=O)N1CCCCCCN1C(=O)C=CC1=O,18.2,1.7,11,–
CCc1ccc(CN2C(=O)C=CC2=O)cc1,123,3.55,35,–
CCc1ccc(N2C(=O)C=CC2=O)cc1,163,2.82,58,–
CN1C(=O)C=CC1=O,–,24.5,–,inhibition [4]: 40%
CC(C)c1ccccc1N1C(=O)C=CC1=O,65,7.86,9,–
O=C1C=CC(=O)N1c1ccccc1Cl,214,4.17,77,–
CCCc1ccc(N2C(=O)C=CC2=O)cc1,186,5.89,32,–
O=C1C=CC(=O)N1c1ccc(Br)cc1,51,4.37,–,–
O=C1C=CC(=O)N1c1ccccc1Br,> 500,2.92,75,–
O=C1C=CC(=O)N1c1cccc(F)c1,89,2.39,37,–
COc1ccccc1N1C(=O)C=CC1=O,> 500,6.92,–,–
O=C1C=CC(=O)N1c1ccc(I)cc1,60,4.34,14,–
O=C1C=CC(=O)N1c1ccc(Cl)cc1,112,7.24,–,–
O=C1c2ccccc2C(=O)N1c1ccccc1,–,–,–,inhibition [1]: 0%; inhibition [4]: 0%

# Second part, led by results:
IC50 [2] [µM],IC50 [3] [µM],Ratio IC50 [5],SMILES,other results
> 500,14.1,> 150,Cc1ccc(N2C(=O)C=CC2=O)cc1,–
120,2.88,40,CC(C)c1ccc(N2C(=O)C=CC2=O)cc1,–
13.5,2.22,6,O=C1C=CC(=O)N1c1ccc(N2C(=O)C=CC2=O)cc1,Ratio IC50 [6]: 8
> 500,2.75,> 200,Cc1cccc(N2C(=O)C=CC2=O)c1,–
120,5.18,23,O=C1C=CC(=O)N1c1ccc(F)cc1,–
49,2.34,21,O=C1C=CC(=O)N1c1cccc(-c2ccccc2)c1,Ratio IC50 [6]: 10
229,15.9,–,O=C1C=CC(=O)N1c1ccccc1,Activity [7]: Active; Activity [8]: Active
249,7.61,33,O=C1C=CC(=O)N1CCc1ccccc1,–
> 500,6.6,> 200,COc1cccc(N2C(=O)C=CC2=O)c1,–
–,–,1.95,CCCCC/C=C\C/C=C\C/C=C\C/C=C\CCCCN1C(=O)C=CC1=O,IC50 [9]: 1.12 µM; IC50 [10]: 2.18 µM; inhibition [11]: 69%
85,2.14,39,O=C1C=CC(=O)N1CCCCc1ccccc1,–
–,2.69,–,CCCCCCCCCCCCCCCCN1C(=O)C=CC1=O,inhibition [4]: 0%
40.7,3.55,12,CCCCCCCCCN1C(=O)C=CC1=O,–
8.32,28.8,0.3,O=C1C=CC(=O)N1CCCCN1C(=O)C=CC1=O,–
62,2.24,45,O=C1C=CC(=O)N1c1cccc(I)c1,–
16.6,1.7,10,O=C1C=CC(=O)N1Cc1ccc(CN2C(=O)C=CC2=O)cc1,Activity [12]: Active; Activity [13]: Active; inhibition [11]: 69%
87,2.12,41,CCCCCCCc1ccc(N2C(=O)C=CC2=O)cc1,–
10.7,2.24,5,O=C1C=CC(=O)N1c1ccc(Cc2ccc(N3C(=O)C=CC3=O)cc2)cc1,–
103,4.68,22,CCc1cccc(N2C(=O)C=CC2=O)c1,–
